This passage reports NO production (% of LPS control), IC50 and Activity results from ChEMBL document CHEMBL1154236, “Monoterpenes from Paeonia albiflora and their inhibitory activity on nitric oxide production by lipopolysaccharide-activated microglia” (J Nat Prod, 2009).

The subject of data set [1] is N9. Description: Antiinflammatory activity against mouse N9 cells assessed as LPS-induced nitric oxide production at 3 uM after 48 hrs by Griess reaction relative to control. Conditions: N9, 48 h.
Data set [2] has as its system N9. Description: Antiinflammatory activity against mouse N9 cells assessed as inhibition of LPS-induced nitric oxide production after 48 hrs by Griess reaction relative to control. The conditions noted are these: N9, 48 h. In general terms: Griess reagent forms a coloured azo dye with nitrite.
The subject of data set [3] is N9. Description: Antiinflammatory activity against mouse N9 cells assessed as LPS-induced nitric oxide production at 1 uM after 48 hrs by Griess reaction relative to control. Conditions: N9, 48 h.
For data set [4], the system named is N9. Description: Antiinflammatory activity against mouse N9 cells assessed as LPS-induced nitric oxide production at 10 uM after 48 hrs by Griess reaction relative to control. The conditions noted are these: N9, 48 h.
Data set [5] relates to N9. Description: Antiinflammatory activity against mouse N9 cells assessed as LPS-induced nitric oxide production at 30 uM after 48 hrs by Griess reaction relative to control. Conditions: N9, 48 h.
Data set [6] deals with N9. Description: Cytotoxicity against LPS-stimulated mouse N9 cells at 1 to 30 uM after 48 hrs by MTT assay. The data set is classed as cell-based. The conditions noted are these: n9, 48 h. In a few lines:
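N9 microglia seeded at 5 × 10^4 cells/well and exposed to compounds with LPS (1 µg/mL) for 48 h. MTT 0.25 mg/mL then added for 3 h at 37 °C. Formazan dissolved in DMSO and absorbance read at 490 nm.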

What is called IC50 is the point on the concentration scale where inhibition reaches its midpoint. With `COc1cc(/C=C/C(=O)CC(=O)/C=C/c2ccc(O)c(OC)c2)ccc1O` [CURCUMIN], in data set [1], the NO production (% of LPS control) at 3 µM was 75.6%. For the same compound, the IC50 in data set [2] was 13.5 µM. The NO production (% of LPS control) at 1 µM in data set [3] is 86.6%. Moreover, in data set [4], the NO production (% of LPS control) at 10 µM is 56.1%. Moreover, in data set [5], the NO production (% of LPS control) at 30 µM turned out to be 35.2%.
Taken in the same sequence, the figures for `CO[C@H]1O[C@@]2(C)CC(=O)[C@H]3C[C@]2(O)[C@]13COC(=O)c1ccccc1` [PAEONIDANGENIN] were 91.5%, over 100 µM, 89.9%, 85% and 66.2%.
As for `CO[C@H]1O[C@@]2(C)CC(=O)[C@H]3C[C@]2(O[C@@H]2O[C@H](COC(=O)c4ccccc4)[C@@H](O)[C@H](O)[C@H]2O)[C@]13COC(=O)c1ccc(O)cc1` [PAEONIDANIN C], the NO production (% of LPS control) at 3 µM in data set [1] was 111%. The half-maximal inhibitory concentration (IC50) in data set [2] was over 100 µM. For the same compound, the NO production (% of LPS control) at 1 µM in data set [3] came out at 106%. The NO production (% of LPS control) at 10 µM in data set [4] came to 94.3%. For the same compound, the NO production (% of LPS control) at 30 µM in data set [5] is 80.3%.
For `CO[C@]12C[C@]3(C)O[C@H](O1)[C@]1(COC(=O)c4ccccc4)[C@@H]2C[C@]13O[C@@H]1O[C@H](CO)[C@@H](O)[C@H](O)[C@H]1O` the same measures were 109%, over 100 µM, 111%, 107% and 90.4%.
For `CO[C@]12C[C@]3(C)O[C@H](O1)[C@]1(COC(=O)c4ccccc4)[C@@H]2C[C@]13O[C@@H]1O[C@H](COC(=O)c2ccccc2)[C@@H](O)[C@H](O)[C@H]1O` the same measures were 95.5%, 22.6 µM, 91.9%, 70.4% and 34.9%.
Taken in the same sequence, the figures for `COc1cc(COC[C@H]2O[C@@H](O[C@@]34C[C@H]5[C@@]3(COC(=O)c3ccccc3)[C@H]3O[C@]5(O)C[C@]4(C)O3)[C@H](O)[C@@H](O)[C@@H]2O)ccc1O` were 106%, over 100 µM, 107%, 99.8% and 90.1%.
`C[C@@]12C[C@@]3(O)O[C@@H](O1)[C@]1(COC(=O)c4ccccc4)[C@@H]3C[C@]12O[C@@H]1O[C@H](COC(=O)c2cc(O)c(O)c(O)c2)[C@@H](O)[C@H](O)[C@H]1O` [GALLOYLPAEONIFLORIN]: the NO production (% of LPS control) at 3 µM in data set [1] was 84.4%. Also, the Activity result in data set [6] is reported as “Toxic”. The NO production (% of LPS control) at 1 µM in data set [3] was determined as 82.1%. The NO production (% of LPS control) at 10 µM in data set [4] came to 62.1%. Also, in data set [5], the NO production (% of LPS control) at 30 µM was 69.5%.
`C[C@@]12C[C@@]3(O)O[C@@H](O1)[C@]1(COC(=O)c4ccc(O)cc4)[C@@H]3C[C@]12O[C@@H]1O[C@H](CO)[C@@H](O)[C@H](O)[C@H]1O` [OXYPAEONIFLORIN]: the NO production (% of LPS control) at 3 µM in data set [1] came to 83%. In addition, in data set [2], the IC50 was over 100 µM. The NO production (% of LPS control) at 1 µM in data set [3] was found to be 71.7%. Also, in data set [4], the NO production (% of LPS control) at 10 µM stood at 76.6%. The NO production (% of LPS control) at 30 µM in data set [5] amounted to 76.6%.
In the case of `C[C@@]12C[C@@]3(O)O[C@@H](O1)[C@]1(COC(=O)c4ccc(O)cc4)[C@@H]3C[C@]12O[C@@H]1O[C@H](COC(=O)c2ccccc2)[C@@H](O)[C@H](O)[C@H]1O` [MUDANPIOSIDE C], the NO production (% of LPS control) at 3 µM in data set [1] was determined as 66.7%. Moreover, the IC50 in data set [2] amounted to 12.8 µM. Further, the NO production (% of LPS control) at 1 µM in data set [3] is 71.8%. For the same compound, the NO production (% of LPS control) at 10 µM in data set [4] worked out at 57.5%. Further, the NO production (% of LPS control) at 30 µM in data set [5] came to 38.5%.
Taken in the same sequence, the figures for `C[C@]12CC(=O)[C@H]3C[C@]1(O[C@@H]1O[C@H](CO)[C@@H](O)[C@H](O)[C@H]1O)[C@]3(COC(=O)c1ccccc1)[C@@H](OC[C@H]1O[C@@H](O[C@@]34C[C@H]5[C@@]3(COC(=O)c3ccccc3)[C@H]3O[C@]5(O)C[C@]4(C)O3)[C@H](O)[C@@H](O)[C@@H]1O)O2` [PAEONIDANIN E] were 102%, 64.7 µM, 102%, 88.8% and 69.2%.
For `CC12CC3OC4O[C@H](CO)[C@@H](O)[C@H](O)[C@H]4OC34CC1C4(COC(=O)c1ccccc1)C(=O)O2` (stereo not given in full) [LACTIFLORIN] the same measures were 91.5%, over 100 µM, 89.4%, 86.7% and 81.2%.
On to `CO[C@H]1O[C@@]2(C)CC(=O)[C@H]3C[C@]2(O[C@@H]2O[C@H](COC(=O)c4cc(O)c(O)c(O)c4)[C@@H](O)[C@H](O)[C@H]2O)[C@]13COC(=O)c1ccccc1` [PAEONIDANIN B], for which the NO production (% of LPS control) at 3 µM in data set [1] stood at 64.1%. The IC50 in data set [2] stood at 13.9 µM. Further, the NO production (% of LPS control) at 1 µM in data set [3] stood at 63%. For the same compound, the NO production (% of LPS control) at 10 µM in data set [4] was 52.2%. In data set [5], the NO production (% of LPS control) at 30 µM stood at 43.5%.
Taken in the same sequence, the figures for `CO[C@]12C[C@]3(C)O[C@H](O1)[C@]1(COC(=O)c4ccccc4)[C@@H]2C[C@]13O[C@@H]1O[C@H](COC(=O)c2cc(O)c(O)c(O)c2)[C@@H](O)[C@H](O)[C@H]1O` were 113%, over 100 µM, 80.8%, 108% and 102%.
Consider `C[C@@H]1CC(=O)[C@H]2C[C@]1(O)[C@]2(C)COC(=O)c1cc(O)c(O)c(O)c1` [PAEONIFLORONE], for which the NO production (% of LPS control) at 3 µM in data set [1] was determined as 83.8%. Further, the concentration for half-maximal inhibition (IC50) in data set [2] was found to be 61.8 µM. Also, in data set [3], the NO production (% of LPS control) at 1 µM turned out to be 91.3%. Further, in data set [4], the NO production (% of LPS control) at 10 µM stood at 67.5%. The NO production (% of LPS control) at 30 µM in data set [5] is 64.1%.
Taken in the same sequence, the figures for `CO[C@@H]1C[C@]2(C)OC(=O)[C@]3(COC(=O)c4ccccc4)[C@@H]1C[C@@]23O[C@@H]1O[C@H](CO)[C@@H](O)[C@H](O)[C@H]1O` were 91.6%, over 100 µM, 91.5%, 95.5% and 102%.
For `CO[C@]12C[C@]3(C)O[C@H](O1)[C@]1(CO)[C@@H]2C[C@]13O[C@@H]1O[C@H](CO)[C@@H](O)[C@H](O)[C@H]1O` the same measures were 104%, over 100 µM, 101%, 97.4% and 78.9%.
Taken in the same sequence, the figures for `C[C@@]12C[C@@]3(O)O[C@@H](O1)[C@]1(COC(=O)c4ccccc4)[C@H]3C[C@@]12O[C@@H]1O[C@H](CO)[C@@H](O)[C@H](O)[C@H]1O` [PAEONIFLORIN] were 87.8%, 27.8 µM, 100%, 79.5% and 66.7%.
As for `COc1cc(C(=O)OC[C@H]2O[C@@H](O[C@@]34C[C@H]5[C@@]3(CO)[C@H]3O[C@]5(O)C[C@]4(C)O3)[C@H](O)[C@@H](O)[C@@H]2O)ccc1O` [MUDANPIOSIDE E], the NO production (% of LPS control) at 3 µM in data set [1] was 83.9%. In addition, the IC50 in data set [2] is over 100 µM. In addition, the NO production (% of LPS control) at 1 µM in data set [3] was determined as 86.2%. For the same compound, the NO production (% of LPS control) at 10 µM in data set [4] is 80.9%. Moreover, the NO production (% of LPS control) at 30 µM in data set [5] was 67.4%.
Take `C[C@]12C[C@@H](O)[C@H]3C[C@]1(O[C@@H]1O[C@H](COC(=O)c4ccccc4)[C@@H](O)[C@H](O)[C@H]1O)[C@]3(COC(=O)c1ccccc1)C(=O)O2` [PAEONIVAYIN]: the NO production (% of LPS control) at 3 µM in data set [1] was found to be 88.3%. For the same compound, in data set [2], the IC50 is over 100 µM. For the same compound, in data set [3], the NO production (% of LPS control) at 1 µM amounted to 86.7%. For the same compound, the NO production (% of LPS control) at 10 µM in data set [4] came to 82%. The NO production (% of LPS control) at 30 µM in data set [5] was 82.6%.
Taken in the same sequence, the figures for `CO[C@H]1O[C@@]2(C)CC(=O)[C@H]3C[C@]2(O[C@@H]2O[C@H](COC(=O)c4ccccc4)[C@@H](O)[C@H](O)[C@H]2O)[C@]13COC(=O)c1ccccc1` [PAEONIDANIN A] were 74.9%, 36.2 µM, 86.6%, 59.1% and 57.2%.
For `C[C@@]12C[C@@]3(O)O[C@@H](O1)[C@]1(COC(=O)c4ccccc4)[C@@H]3C[C@]12O[C@@H]1O[C@H](CO[C@H]2O[C@H](CO)[C@@H](O)[C@H](O)[C@H]2O)[C@@H](O)[C@H](O)[C@H]1O` the same measures were 91.5%, over 100 µM, 90.1%, 85.1% and 70.5%.
